Active and inactive are the calls of the source. The rule behind the calls is not given here.
tested on: not listed separately; test: Selectivity index, ratio of IC50 for rat L6 cells to IC50 for Plasmodium falciparum K1; format: toxicity, cell-based; settings: L6 cells, read-out: Ratio IC50
Outline: (§1)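 Selectivity index is IC50 against L6 rat myoblast cells divided by IC50 against the named parasite.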

Compound	selectivity ratio
Cl.Cl.N=C(N)c1ccc(-c2cccc(-c3ccc(C(=N)N)cc3)c2)cc1	1280
N=C(Nc1ccc(-c2cc(Cl)cc(-c3cccc(NC(=N)c4ccccc4)c3)c2)cc1)c1ccccc1	58
Cl.Cl.N=C(Nc1ccc(-c2cccc(-c3cccc(NC(=N)c4ccccn4)c3)c2)cc1)c1ccccn1	13

tested on: Trypanosoma cruzi; test: Antiprotozoal activity against intracellular amastigote form of Trypanosoma cruzi Tulahuen C2C4 expressing LacZ infected in rat L6 cells after 48 hrs; format: functional, organism-based; settings: Tulahuen C2C4, L6, 48 h
Outline: (§2)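 Uses T. b. rhodesiense STIB900, T. cruzi Tulahuen C2C4 LacZ intracellular amastigotes, or L6 rat myoblasts depending on line.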

Compound	IC50 [nM]
Cl.Cl.N=C(N)c1ccc(-c2cccc(-c3ccc(C(=N)N)cc3)c2)cc1	71600
N=C(Nc1ccc(-c2cc(Cl)cc(-c3cccc(NC(=N)c4ccccc4)c3)c2)cc1)c1ccccc1	2040
Cl.Cl.N=C(Nc1ccc(-c2cccc(-c3cccc(NC(=N)c4ccccn4)c3)c2)cc1)c1ccccn1	388

tested on: L6; test: Cytotoxicity against rat L6 cells after 72 hrs by Alamar Blue assay; format: cell-based; settings: L6, 72 h; outline: as §2

Compound	IC50 [nM]
Cl.Cl.N=C(N)c1ccc(-c2cccc(-c3ccc(C(=N)N)cc3)c2)cc1	31200
N=C(Nc1ccc(-c2cc(Cl)cc(-c3cccc(NC(=N)c4ccccc4)c3)c2)cc1)c1ccccc1	2270
Cl.Cl.N=C(Nc1ccc(-c2cccc(-c3cccc(NC(=N)c4ccccn4)c3)c2)cc1)c1ccccn1	2720

tested on: Leishmania amazonensis; test: Antiprotozoal activity against intracellular amastigote form of Leishmania amazonensis infected in CD1 mouse macrophages after 72 hrs by […]; format: functional, organism-based; settings: not given

Compound	IC50 [nM]
N=C(Nc1ccc(-c2cc(Cl)cc(-c3cccc(NC(=N)c4ccccc4)c3)c2)cc1)c1ccccc1	1020
Cl.Cl.N=C(Nc1ccc(-c2cccc(-c3cccc(NC(=N)c4ccccn4)c3)c2)cc1)c1ccccn1	123

tested on: Trypanosoma brucei rhodesiense; test: Antiprotozoal activity against Trypanosoma brucei rhodesiense STIB900 infected in NMRI mouse assessed as host mean survival days at 5 mg/kg, ip qd for 4 days; format: functional; settings: route intraperitoneal
Outline: (§3)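 Acute-stage HAT mouse model infected with STIB900. Cure means survival to 60 days after infection with no parasitemia relapse. Mean survival days are counted from infection and use every mouse: relapsed mice, plus cured mice entered as >60 days.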

Compound	MSD [days]
Cl.Cl.N=C(N)c1ccc(-c2cccc(-c3ccc(C(=N)N)cc3)c2)cc1	>60

tested on: Trypanosoma brucei rhodesiense; test: Antiprotozoal activity against Trypanosoma brucei rhodesiense STIB900 infected in NMRI mouse assessed as host mean survival days at 10 mg/kg, ip; format: functional; settings: route intraperitoneal; outline: as §3

Compound	MSD [days]
Cl.Cl.N=C(N)c1ccc(-c2cccc(-c3ccc(C(=N)N)cc3)c2)cc1	>60

tested on: Mus musculus; test: Toxicity in BALB/c mouse assessed as tremors measured after second dose at 30 mg/kg, ip qd for 5 days; format: organism-based; parameters: dose 30 mg/kg, route intraperitoneal; settings: in vivo, 120 h
Outline: (§4)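 Tolerability check before efficacy testing in uninfected BALB/c mice, groups of two, given 30 mg/kg ip daily for five days. Watched for overt toxicity signs such as tremors and hyperactivity after each dose. Mice showing adverse effects were euthanized.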

Compound	Activity
Cl.Cl.N=C(Nc1ccc(-c2cccc(-c3cccc(NC(=N)c4ccccn4)c3)c2)cc1)c1ccccn1	Toxic

tested on: not listed separately; test: Selectivity index, ratio of IC50 for rat L6 cells to IC50 for Trypanosoma brucei rhodesiense STIB900; format: toxicity, cell-based; settings: L6 cells, read-out: Ratio IC50; outline: as §1

Compound	selectivity ratio
Cl.Cl.N=C(N)c1ccc(-c2cccc(-c3ccc(C(=N)N)cc3)c2)cc1	8490
N=C(Nc1ccc(-c2cc(Cl)cc(-c3cccc(NC(=N)c4ccccc4)c3)c2)cc1)c1ccccc1	13
Cl.Cl.N=C(Nc1ccc(-c2cccc(-c3cccc(NC(=N)c4ccccn4)c3)c2)cc1)c1ccccn1	1

tested on: Mus musculus; test: Toxicity in BALB/c mouse assessed as hyperactivity measured after first dose at 30 mg/kg, ip qd for 5 days; format: organism-based; parameters: dose 30 mg/kg, route intraperitoneal; settings: in vivo, 120 h; outline: as §4

Compound	Activity
Cl.Cl.N=C(Nc1ccc(-c2cccc(-c3cccc(NC(=N)c4ccccn4)c3)c2)cc1)c1ccccn1	Toxic

tested on: Trypanosoma brucei rhodesiense; test: Antiprotozoal activity against Trypanosoma brucei rhodesiense STIB900 infected in NMRI mouse assessed as reduction of parasitemia relapse at 5 mg/kg, ip qd for 4 days; format: functional, organism-based; parameters: dose 5 mg/kg; settings: not given
Outline: (§5)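 Mouse model of acute (early) stage HAT with T. b. rhodesiense STIB900, groups of 4 mice. Amidines dosed intraperitoneally, 4 daily doses of 5 mg/kg or single doses; prodrugs dosed orally, 4 daily doses of 25 mg/kg. Cure means survival to 60 days after infection with no parasitemia relapse. Mean survival days counts all mice, with cured mice scored as >60 days.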

Compound	Activity
N=C(N)c1ccc(-c2cccc(-c3ccc(C(=N)N)cn3)c2)nc1	Active
Cl.Cl.N=C(N)c1ccc(-c2cccc(-c3ccc(C(=N)N)cc3)c2)cc1	Active

tested on: Trypanosoma brucei rhodesiense; test: Antiprotozoal activity against Trypanosoma brucei rhodesiense STIB900 infected in NMRI mouse assessed as reduction of parasitemia relapse at 10 mg/kg, ip; format: functional, organism-based; parameters: dose 10 mg/kg; settings: not given; outline: as §5

Compound	Activity
N=C(N)c1ccc(-c2cccc(-c3ccc(C(=N)N)cn3)c2)nc1	Active
Cl.Cl.N=C(N)c1ccc(-c2cccc(-c3ccc(C(=N)N)cc3)c2)cc1	Active

tested on: Plasmodium falciparum; test: Antiprotozoal activity against chloroquine-resistant Plasmodium falciparum K1 after 48 hrs by [3H]-hypoxanthine incorporation assay; format: functional, organism-based; settings: Plasmodium falciparum, K1

Compound	IC50 [nM]
Cl.Cl.N=C(N)c1ccc(-c2cccc(-c3ccc(C(=N)N)cc3)c2)cc1	24
N=C(Nc1ccc(-c2cc(Cl)cc(-c3cccc(NC(=N)c4ccccc4)c3)c2)cc1)c1ccccc1	39
Cl.Cl.N=C(Nc1ccc(-c2cccc(-c3cccc(NC(=N)c4ccccn4)c3)c2)cc1)c1ccccn1	208

tested on: not listed separately; test: Selectivity index, ratio of IC50 for rat L6 cells to IC50 for Trypanosoma cruzi Tulahuen C2C4; format: toxicity, cell-based; settings: read-out: Ratio IC50; outline: as §1

Compound	selectivity ratio
Cl.Cl.N=C(N)c1ccc(-c2cccc(-c3ccc(C(=N)N)cc3)c2)cc1	< 1
N=C(Nc1ccc(-c2cc(Cl)cc(-c3cccc(NC(=N)c4ccccc4)c3)c2)cc1)c1ccccc1	1
Cl.Cl.N=C(Nc1ccc(-c2cccc(-c3cccc(NC(=N)c4ccccn4)c3)c2)cc1)c1ccccn1	7

tested on: Trypanosoma brucei rhodesiense; test: Antiprotozoal activity against Trypanosoma brucei rhodesiense STIB900 after 72 hrs by Alamar Blue assay; format: functional, organism-based; settings: Trypanosoma brucei, STIB900, 72 h; outline: as §2

Compound	IC50 [nM]
Cl.Cl.N=C(N)c1ccc(-c2cccc(-c3ccc(C(=N)N)cc3)c2)cc1	4
N=C(Nc1ccc(-c2cc(Cl)cc(-c3cccc(NC(=N)c4ccccc4)c3)c2)cc1)c1ccccc1	178
Cl.Cl.N=C(Nc1ccc(-c2cccc(-c3cccc(NC(=N)c4ccccn4)c3)c2)cc1)c1ccccn1	1940

tested on: not listed separately; test: Selectivity index, ratio of IC50 for rat L6 cells to IC50 for Leishmania amazonensis; format: toxicity, cell-based; settings: read-out: Ratio IC50; outline: as §1

Compound	selectivity ratio
N=C(Nc1ccc(-c2cc(Cl)cc(-c3cccc(NC(=N)c4ccccc4)c3)c2)cc1)c1ccccc1	2
Cl.Cl.N=C(Nc1ccc(-c2cccc(-c3cccc(NC(=N)c4ccccn4)c3)c2)cc1)c1ccccn1	22

tested on: Leishmania donovani; test: Antiprotozoal activity against Leishmania donovani promastigotes infected in BALB/c mouse assessed as inhibition of liver parasitemia at 10 mg/kg, po qd for 5 days; format: functional; settings: 120 h
Outline: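 L. donovani-infected BALB/c mice dosed daily for 5 days, 30 mg/kg ip or 10 mg/kg orally, depending on line.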

Compound	inhibition in vivo at 10 mg/kg [%]
CCCCCCCCCCCCCCCCOP(=O)([O-])OCC[N+](C)(C)C [MILTEFOSINE]	96
